Measurements taken from ChEMBL document CHEMBL1269007, “Synthesis and biological evaluation of Apogossypolone derivatives as pan-active inhibitors of antiapoptotic B-cell lymphoma/leukemia-2 (Bcl-2) family proteins” (J Med Chem, 2010).
Where “and” joins values, the source holds several entries; their conditions need not be identical. Equal entries are not always repeated. Calls of active or inactive are those of the source. No cut-off for these calls is given here.

Tests used:
[1] = target: T1, Bcl-2-like protein 1 (Homo sapiens, UniProt Q07817); assay: Binding affinity Bcl-xL at 200 uM by one-dimensional 1H nuclear magnetic resonance spectroscopy
T1 sequence (Q07817 whole entry): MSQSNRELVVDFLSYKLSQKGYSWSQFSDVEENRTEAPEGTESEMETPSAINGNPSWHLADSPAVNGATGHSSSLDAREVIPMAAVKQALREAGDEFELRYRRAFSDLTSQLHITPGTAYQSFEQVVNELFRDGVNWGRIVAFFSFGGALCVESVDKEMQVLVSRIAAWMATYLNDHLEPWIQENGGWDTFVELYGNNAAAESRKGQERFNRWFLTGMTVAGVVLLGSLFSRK

[2] = system: Mus musculus; assay: Toxicity in human Bcl2 expressing B6 transgenic BALB/c mouse assessed as mortality at 30 umol/kg, ip administered as single dose after 24 hrs; assay type: organism-based; details: in vivo
Method in brief: (§1)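 Age- and sex-matched B6 Bcl2 transgenic mice (human BCL-2/IgH minigene on Balb/c background, no aggressive lymphoma yet) given a single i.p. injection of compound in 500 μL ethanol:Cremophor EL:saline 10:10:80. Controls received vehicle. Animals sacrificed at 24 h with Avertin; spleen removed and weighed.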

[3] = target: T2, Bcl-2-related protein A1 (Homo sapiens, UniProt Q16548); assay: Displacement of F-BakBH3 from Bfl-1 after 30 mins by fluorescence polarization assay
T2 sequence (Q16548 whole entry): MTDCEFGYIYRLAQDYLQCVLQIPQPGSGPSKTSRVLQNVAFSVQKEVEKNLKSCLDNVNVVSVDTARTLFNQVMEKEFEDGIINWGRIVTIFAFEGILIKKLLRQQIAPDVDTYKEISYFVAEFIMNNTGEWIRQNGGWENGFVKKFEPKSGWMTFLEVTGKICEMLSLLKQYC

[4] = system: Mus musculus; assay: Reduction of spleen weight in ip dosed human Bcl2 expressing B6 transgenic BALB/c mouse administered as single dose after 24 hrs; assay type: functional, organism-based
[5] = system: Mus musculus; assay: Reduction of spleen weight in human Bcl2 expressing B6 transgenic BALB/c mouse at 30 umol/kg, ip administered as single dose after 24 hrs; assay type: functional; set-up: scale not given: the % may be the effect or the level left
[6] = system: Mus musculus; assay: Toxicity in human Bcl2 expressing B6 transgenic BALB/c mouse assessed as mortality at 60 umol/kg, ip administered as single dose after 24 hrs; assay type: organism-based; details: in vivo; method in brief: as §1
[7] = target: T1, Bcl-2-like protein 1; assay: Displacement of F-BakBH3 from Bcl-xL after 30 mins by fluorescence polarization assay
Method in brief: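 GST-Bcl-XL ΔTM (100 nM) preincubated with varying compound concentrations in PBS pH 7.4 for 10 min at room temperature. FITC-labelled Bak BH3 peptide (2.5 μL of 100 nM stock) then added. Polarization read at 480/535 nm after 30 min at room temperature. Wild-type and mutant Bak BH3 peptides served as plate controls. IC50 from sigmoidal dose-response fit; mean of three independent experiments ± SE.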

[8] = target: Apoptosis regulator Bcl-2 (Homo sapiens, UniProt P10415); assay: Displacement of FITC-Bim BH3 peptide from Bcl-2 after 10 mins by fluorescence polarization assay
Chain of Apoptosis regulator Bcl-2 (P10415 whole entry): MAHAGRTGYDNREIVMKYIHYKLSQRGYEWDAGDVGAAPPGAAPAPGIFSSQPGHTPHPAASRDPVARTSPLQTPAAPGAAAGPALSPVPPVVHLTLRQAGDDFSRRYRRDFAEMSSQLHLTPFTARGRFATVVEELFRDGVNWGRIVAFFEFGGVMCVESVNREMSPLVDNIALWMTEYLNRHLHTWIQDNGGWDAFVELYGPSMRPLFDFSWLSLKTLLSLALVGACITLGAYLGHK

[9] = target: Induced myeloid leukemia cell differentiation protein Mcl-1 (Homo sapiens, UniProt Q07820); assay: Displacement of FITC-Bim BH3 peptide from Mcl-1 after 10 mins by fluorescence polarization assay
Chain of Induced myeloid leukemia cell differentiation protein Mcl-1 (Q07820 whole entry): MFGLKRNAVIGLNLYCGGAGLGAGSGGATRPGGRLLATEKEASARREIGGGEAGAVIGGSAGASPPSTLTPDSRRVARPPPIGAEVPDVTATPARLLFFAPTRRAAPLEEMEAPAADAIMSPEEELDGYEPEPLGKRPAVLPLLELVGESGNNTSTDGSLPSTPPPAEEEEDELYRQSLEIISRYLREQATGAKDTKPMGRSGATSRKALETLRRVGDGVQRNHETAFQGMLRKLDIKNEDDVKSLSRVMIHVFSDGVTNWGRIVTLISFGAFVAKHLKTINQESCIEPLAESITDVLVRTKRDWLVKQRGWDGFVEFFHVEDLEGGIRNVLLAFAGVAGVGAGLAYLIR

[10] = system: Mus musculus; assay: Toxicity in human PPC1 cells xenografted nude mouse assessed as weight loss at 50 mg/kg, ip administered weekly 3 times; assay type: organism-based, PPC-1; set-up: dose 50 mg/kg, route intraperitoneal; details: in vivo
Method in brief: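 Nude mice carrying subcutaneous flank xenografts (5×10^6 cells), size-matched at 200 mm³, 6 per group. Dosed intraperitoneally in ethanol:Cremophor EL:saline 10:10:80, three times in week 1, twice in week 2, once in week 3; saline controls. Body weight followed over treatment and reported as average percentage loss.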

[11] = system: BP3; assay: Induction of apoptosis in human BP3 cells expressing high level of Bfl-1 and Mcl-1 after 24 hrs by annexin V-FITC and propidium iodide staining; assay type: functional, cell-based
[12] = species: Homo sapiens; assay: Induction of apoptosis in human CLL after 24 hrs by annexin V-FITC and propidium iodide staining; assay type: functional
Method in brief: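 Freshly isolated primary leukaemic cells from CLL patients cultured in RPMI 1640 with 10% FBS and penicillin/streptomycin with various compound concentrations for 1 day. Annexin V-FITC/propidium iodide staining read by flow cytometry; annexin-V-negative, PI-negative cells counted as viable; LD50 derived from dose-response.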

[13] = system: PPC-1; assay: Antitumor activity against human PPC1 cells xenografted in nude mouse assessed as tumor regression at 50 mg/kg, ip administered 5 times measured on after 2 weeks relative to control; assay type: functional; details: route intraperitoneal
Method in brief: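 Female 6-week-old nude mice injected s.c. in the flank with 5×10^6 PPC-1 cells in 0.2 ml PBS; size-matched at 200 mm³, 6 per group. Compound given i.p. in ethanol:Cremophor EL:saline 10:10:80 (500 μL), three times in week 1, twice in week 2, once in week 3; controls got saline. Caliper volume (length × width²/2) 2–3 times weekly; T/C% = mean treated volume / mean control volume.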

[14] = system: Mus musculus; assay: Toxicity in human PPC1 cells xenografted nude mouse assessed as mortality at 50 mg/kg, ip administered weekly 3 times; assay type: organism-based, PPC-1; set-up: dose 50 mg/kg, route intraperitoneal; details: in vivo
Method in brief: (§2)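 PPC-1 flank xenografts (5×10^6 cells s.c.) in female 6-week-old nude mice, size-matched at 200 mm³, 6 per group. Compound given i.p. three times in the first week in ethanol:Cremophor EL:saline 10:10:80 (500 μL); controls got saline. Survival and body weight monitored during week 1.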

[15] = Metabolic stability of the compound in rat plasma after 40 mins; assay type: ADME, cell-free; details: read-out: Stability
[16] = system: Mus musculus; assay: Reduction of spleen weight in human Bcl2 expressing B6 transgenic BALB/c mouse at 60 umol/kg, ip administered as single dose after 24 hrs relative to control; assay type: functional; set-up: scale not given: the % may be the effect or the level left
[17] = system: PPC-1; assay: Antitumor activity against human PPC1 cells xenografted in nude mouse assessed as tumor regression at 50 mg/kg, ip administered weekly 3 times; assay type: functional, organism-based; set-up: dose 50 mg/kg
Method in brief: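 Female 6-week-old nude mice given 5×10^6 cells in 0.2 ml PBS subcutaneously in the flank; tumours size-matched at 200 mm³, 6 mice/group. Intraperitoneal injections in ethanol:Cremophor EL:saline 10:10:80 (500 μL), three times week 1, twice week 2, once week 3; controls received saline. Caliper volume (length×width²/2) two to three times weekly; T/C% = mean treated/mean control volume.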

[18] = system: Mus musculus; assay: Reduction of spleen weight in human Bcl2 expressing B6 transgenic BALB/c mouse at 60 umol/kg, ip administered as single dose after 24 hrs; assay type: functional; set-up: scale not given: the % may be the effect or the level left
[19] = system: Mus musculus; assay: Toxicity in human Bcl2 expressing B6 transgenic BALB/c mouse assessed as weight loss up to 120 umol/kg, ip administered as single dose after 24 hrs; assay type: organism-based; details: in vivo
[20] = target: T1, Bcl-2-like protein 1; assay: Binding affinity Bcl-xL by isothermal titration calorimetry assay
[21] = system: Mus musculus; assay: Toxicity in human Bcl2 expressing B6 transgenic BALB/c mouse up to 120 umol/kg, ip administered as single dose after 24 hrs; assay type: organism-based; details: in vivo
Method in brief: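 B6 Bcl-2 transgenic Balb/c mice, age- and sex-matched, given one intraperitoneal dose (60 or 120 μmol/kg, also 30 μmol/kg) in ethanol:Cremophor EL:saline 10:10:80, 500 μL; survival and signs of toxicity observed over 24 h before sacrifice.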

[22] = system: RS4-11; assay: Induction of apoptosis in human RS4:11 cells expressing high level of Bcl-2 and Bcl-xL after 24 hrs by annexin V-FITC and propidium iodide staining; assay type: functional, cell-based
[23] = system: Mus musculus; assay: Toxicity in human PPC1 cells xenografted nude mouse assessed as mortality at 25 mg/kg, ip administered weekly 3 times; assay type: organism-based, PPC-1; set-up: dose 25 mg/kg, route intraperitoneal; details: in vivo; method in brief: as §2
[24] = Cytotoxicity against human H1299 cells expressing high level of Mcl-1 after 72 hrs by ATP-LITE assay; assay type: functional, cell-based; details: NCI-H1299, 72 h
Method in brief: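 Cells seeded in […] or RPMI1640 with 5 mM L-glutamine, 5% FBS, penicillin/streptomycin; H460 and H1299 at 2000, PC3 at 3000 cells/well. Compounds in 0.1% DMSO final added 24 h after seeding into fresh 5% serum medium; viability by ATP-LITE luminescence after 72 h, normalised to DMSO-treated cells.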

[25] = Metabolic stability of the compound in rat microsomes after 40 mins; assay type: ADME, Microsome; details: read-out: Stability
[26] = Cytotoxicity against human RS4:11 cells expressing high level of Bcl-2 and Bcl-xL after 24 hrs by annexin V-FITC and propidium iodide staining; details: RS4-11, 24 h

Structure (SMILES)	Activity [1]	Activity [2]	IC50 [3] [nM]	Ki [3] [nM]	Activity [4]	Activity [5] [%]	Activity [6]	IC50 [7] [nM]	Ki [7] [nM]	IC50 [8] [nM]	Ki [8] [nM]	IC50 [9] [nM]	Ki [9] [nM]	Activity [10]	Activity [11]	LD50 [12] [µM]	Activity [13] [%]	remaining at 40 min [15] [%]	Activity [17]	Activity [18] [%]	further results
CC1=C(C2=C(C)C(=O)c3c(cc(O)c(O)c3Cc3ccc(Cl)cc3)C2=O)C(=O)c2cc(O)c(O)c(Cc3ccc(Cl)cc3)c2C1=O	Active	Non-toxic	700	470	Dose-dependent effect	76	Toxic	150	110	340	230	400	270	–	–	–	–	–	–	–	–
CC1=C(C2=C(C)C(=O)c3c(cc(O)c(O)c3CCc3ccc(C)cc3)C2=O)C(=O)c2cc(O)c(O)c(CCc3ccc(C)cc3)c2C1=O	Active	–	–	–	Dose-dependent effect	–	–	3100	2070	3120	2080	2050	1370	5% and 6.8%	Dose-dependent effect	10	33	86	Active	30	Activity [12]: Dose-dependent effect; Activity [14]: Non-toxic; Activity [16]: 60%; Activity [19]: 5%; Kd [20]: 2500 nM; Activity [21]: Non-toxic; Activity [22]: Dose-dependent effect
Cc1cc2c(C(C)C)c(O)c(O)c(C=O)c2c(O)c1-c1c(C)cc2c(C(C)C)c(O)c(O)c(C=O)c2c1O [GOSSYPOL]	–	–	–	–	–	–	–	–	–	–	–	–	–	–	–	–	–	–	–	–	Activity [23]: Toxic
CC1=C(C2=C(C)C(=O)c3c(cc(O)c(O)c3C(=O)NCC(C)c3ccccc3)C2=O)C(=O)c2cc(O)c(O)c(C(=O)NCC(C)c3ccccc3)c2C1=O (stereo not drawn)	Active	Non-toxic	710	470	Dose-dependent effect	–	Toxic	320	210	230	150	470	310	–	–	–	–	91	–	–	EC50 [24]: > 30000 nM; remaining at 40 min [25]: 71%; EC50 [26]: > 30000 nM
CC1=C(C2=C(C)C(=O)c3c(cc(O)c(O)c3Cc3ccccc3)C2=O)C(=O)c2cc(O)c(O)c(Cc3ccccc3)c2C1=O	Active	Non-toxic	650	430	Dose-dependent effect	86	Toxic	340	230	290	190	240	160	–	–	–	–	95	–	–	remaining at 40 min [25]: 91%; Kd [20]: 450 nM; Activity [23]: Toxic
CC1=C(C2=C(C)C(=O)c3c(cc(O)c(O)c3C(C)C)C2=O)C(=O)c2cc(O)c(O)c(C(C)C)c2C1=O	Active	–	–	1470	Dose-dependent effect	–	–	–	420	–	250	–	430	9.3%	Dose-dependent effect	> 30	65	77	Active	20	Activity [22]: Dose-dependent effect
